In ChEMBL document CHEMBL1828588, “Arylamides hybrids of two high-affinity σ2 receptor ligands as tools for the development of PET radiotracers” (Eur J Med Chem, 2011):

Assays:
[1] = Selectivity ratio of Ki for sigma 1 receptor in guinea pig brain to Ki for sigma 2 receptor in rat liver membrane; format: cell membranes
[2] = Displacement of [3H]-DTG from sigma 2 receptor in rat liver membrane after 30 mins by radioligand binding assay; format: cell membranes
In short: (§1)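 […] (30 Ci/mmol) radioligand binding per Matsumoto et al. IC50 taken from six to nine drug concentrations, in two or three experiments with duplicate samples. Ki obtained by non-linear curve fitting. Tested as hydrochloride salts.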

[3] = target: Sigma non-opioid intracellular receptor 1 (Cavia porcellus, UniProt Q60492); assay: Displacement of [3H]-pentazocine from sigma 1 receptor in guinea pig brain after 30 mins by radioligand binding assay
Sigma non-opioid intracellular receptor 1, sequence (Q60492 whole entry): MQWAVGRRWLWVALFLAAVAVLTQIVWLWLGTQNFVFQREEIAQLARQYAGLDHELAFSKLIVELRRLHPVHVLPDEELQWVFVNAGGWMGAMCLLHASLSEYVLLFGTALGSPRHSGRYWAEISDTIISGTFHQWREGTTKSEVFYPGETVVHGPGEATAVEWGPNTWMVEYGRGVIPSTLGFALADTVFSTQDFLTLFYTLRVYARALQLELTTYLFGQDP

[4] = Inhibition of P-gp in dog MDCK-MDR1 cells by calcein-AM assay; format: cell-based, Canis lupus familiaris
In short: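 MDCK-MDR1 cells overexpressing P-gp, grown in DMEM high glucose with 10% FBS and 2 mM glutamine at 37 °C under 5% CO2. Seeded at 50,000 cells/well and left overnight to confluence. Compound added for 30 min at 37 °C, then calcein-AM (final 2.5 µM in PBS) for 30 min. Wells washed with ice-cold PBS. Fluorescence read at 485/535 nm. EC50 from % increase over untreated basal versus log dose.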

[5] = Lipophilicity, log D of the compound at pH 7.4; format: physicochemical; details: buffer
In short: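 LogD calculated for compounds at pH 7.4.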

[6] = species: Rattus norvegicus; assay: Displacement of [3H]-DTG from sigma 2 receptor in rat liver membrane at […] after 30 mins by radioligand binding assay; format: cell membranes; in short: as §1

COc1cc2c(cc1OC)CN(CCCN1CCc3ccccc3C1=O)CC2
Ratio Ki [1]: 147 | Ki [2]: 0.00484 µM | Ki [3]: 0.709 µM | EC50 [4]: 12 µM | logD [5]: 2.25

COc1cc2c(cc1OC)CN(CCCC1CCCc3c(OC)cccc31)CC2 (stereo not drawn)
Activity [6]: 96% | Ki [3]: 0.151 µM | EC50 [4]: 1.1 µM | logD [5]: 4.33

COc1cc(Br)c(C(=O)NCCCN2CCc3cc(OC)c(OC)cc3C2)cc1OC
Ratio Ki [1]: 50 | Ki [2]: 0.0509 µM | Ki [3]: 2.57 µM | EC50 [4]: 45 µM | logD [5]: 2.89

COc1cc2c(cc1OC)CN(CCCNC(=O)C1CCCc3c(OC)cccc31)CC2 (stereo not drawn)
Ratio Ki [1]: 7 | Ki [2]: 0.0211 µM | Ki [3]: 0.146 µM | EC50 [4]: 2.7 µM | logD [5]: 3.21

COc1cc2c(cc1OC)CN(CCCNC(=O)c1cc(C)ccc1OC)CC2
Ratio Ki [1]: 203 | Ki [2]: 0.00263 µM | Ki [3]: 0.534 µM | EC50 [4]: 5.3 µM | logD [5]: 2.7

COc1cc(Br)c(C(=O)NCCCN2CCN(C3CCCCC3)CC2)cc1OC
Ratio Ki [1]: 0.6 | Ki [2]: 0.467 µM | Ki [3]: 0.268 µM | EC50 [4]: 45 µM | logD [5]: 2.11

Cc1ccccc1NC(=N)Nc1ccccc1C [DITOLYLGUANIDINE]
Ki [2]: 0.0263 µM

COc1cc2c(cc1OC)CN(CCCCNC(=O)c1cc(C)ccc1OC)CC2
Ratio Ki [1]: 247 | Ki [2]: 0.00868 µM | Ki [3]: 2.15 µM | EC50 [4]: 1.6 µM | logD [5]: 2.83

COc1cc2c(cc1OC)CN(CCCNC(=O)c1cc(Br)cc(OC)c1OC)CC2
Ratio Ki [1]: 341 | Ki [2]: 0.0129 µM | Ki [3]: 4.4 µM | EC50 [4]: 2.5 µM | logD [5]: 3.22

COc1cc(Br)cc(C(=O)NCCCN2CCN(C3CCCCC3)CC2)c1OC
Ratio Ki [1]: 1.2 | Ki [2]: 0.0212 µM | Ki [3]: 0.0258 µM | EC50 [4]: 2.7 µM | logD [5]: 2.43

COc1cccc2c1CCCC2C(=O)NCCCN1CCN(C2CCCCC2)CC1 (stereo not drawn)
Ratio Ki [1]: 2 | Ki [2]: 0.0165 µM | Ki [3]: 0.0351 µM | EC50 [4]: 8.6 µM | logD [5]: 2.46

O=C1c2ccccc2CCN1CCCN1CCN(C2CCCCC2)CC1
Ratio Ki [1]: 1 | Ki [2]: 0.0266 µM | Ki [3]: 0.0247 µM | EC50 [4]: 20 µM | logD [5]: 1.49

COc1cccc2c1CCCC2CCCN1CCN(C2CCCCC2)CC1 (stereo not drawn)
Ki [2]: 0.00068 µM | EC50 [4]: 3 µM | logD [5]: 3.75

COc1ccc(C)cc1C(=O)NCCCN1CCN(C2CCCCC2)CC1
Ratio Ki [1]: 1.7 | Ki [2]: 0.0261 µM | Ki [3]: 0.0455 µM | EC50 [4]: 8.6 µM | logD [5]: 1.94
